Measurements from different studies.
Protocols differ between the studies behind these lines. ≈ marks a conversion by molar mass, not a printed value.
Organism: Nakaseomyces glabratus

Compound	read-out	technique	strain	time	measurement	result
CCCCOc1c(OC)cc(NC(C)CCCN)c2nc(C(C)(C)C)cc(C)c12 (stereo not shown)	microbial killing	–	ATCC90030	–	MFC	> 20 µg/mL
CCCCCCCCCN1CCNCC1	microbial growth	broth dilution	ATCC2001	48 h	MIC	31.3 µg/mL (≈ 147 µM)
OC(Cn1cncn1)(Cn1cncn1)c1ccc(F)cc1F	microbial growth	broth dilution	ATCC90030	24 h	IC50	7.8 µg/mL (≈ 25.5 µM)
OC(Cn1cncn1)(Cn1cncn1)c1ccc(F)cc1F	microbial growth	broth dilution	–	24 h	MIC90	16 µg/mL (≈ 52.2 µM)
C[C@@H]1[C@H](O)[C@@H](C)/C=C/C=C/C=C/C=C/C=C/C=C/C=C/[C@H](O[C@@H]2O[C@H](C)[C@@H](O)[C@H](N)[C@@H]2O)C[C@@H]2O[C@](O)(C[C@@H](O)C[C@@H](O)[C@H](O)CC[C@@H](O)C[C@@H](O)CC(=O)O[C@H]1C)C[C@H](O)[C@H]2C(=O)O	microbial growth	–	ATCC90030	–	IC50	0.14 µg/mL (≈ 0.152 µM)
CCCCCCCCCCCCCCN1CCN(CC(O)(Cn2cncn2)c2ccc(F)cc2F)CC1 (stereo not shown)	microbial growth	broth dilution	ATCC2001	48 h	MIC	> 31.3 µg/mL
CCCCCCCOc1c(OC)cc(NC(C)CCCN)c2nc(C(C)(C)C)cc(C)c12 (stereo not shown)	microbial growth	–	ATCC90030	–	IC50	4.3 µg/mL (≈ 9.69 µM)
CCOC(=O)c1nc2ccccc2c(=O)n1Cc1cn(-c2ccc(OC)cc2)nn1	microbial growth	broth dilution	ATCC90030	24 h	IC50	118 µg/mL (≈ 292 µM)
CCCCCCCCCCCCCN1CCNCC1	microbial growth	broth dilution	ATCC2001	48 h	MIC	0.48 µg/mL (≈ 1.79 µM)
CCCCCOc1c(OC)cc(NC(C)CCCNC(=O)C(N)CC(C)C)c2nc(C(C)(C)C)ccc12 (stereo not shown)	microbial growth	–	ATCC90030	–	IC50	11.3 µg/mL (≈ 22 µM)
CCCCCCCCCCCN1CCNCC1	microbial growth	broth dilution	ATCC2001	48 h	MIC	7.8 µg/mL (≈ 32.4 µM)
CCOC(=O)c1nc2ccccc2c(=O)n1Cc1cn(-c2cccc(Cl)c2)nn1	microbial growth	broth dilution	ATCC90030	24 h	IC50	58.2 µg/mL (≈ 142 µM)
CCCCCCCCCCCCCCN1CCOCC1	microbial growth	broth dilution	ATCC2001	48 h	MIC	> 31.3 µg/mL
CCCCCOc1c(OC)cc(NC(C)CCCNC(=O)C(N)CCCNC(=N)N)c2nc(C(C)(C)C)ccc12 (stereo not shown)	microbial growth	–	ATCC90030	–	IC50	19.1 µg/mL (≈ 34.2 µM)
O=C(O)c1nc2ccccc2c(=O)n1Cc1cn(-c2ccc(Cl)cc2)nn1	microbial growth	broth dilution	ATCC90030	24 h	IC50	517 µg/mL (≈ 1350 µM)
C=CCCCCCCCCCCCC(O)CC(O)CO (stereo not shown)	microbial growth	broth dilution	ATCC90030	–	IC50	> 200 µg/mL
CCCCCCCCN1CCNCC1	microbial growth	broth dilution	ATCC2001	48 h	MIC	> 31.3 µg/mL
OC(Cn1cncn1)(Cn1cncn1)c1ccc(F)cc1F	microbial killing	–	ATCC1182	–	MFC	> 64 µg/mL
CCOC(=O)c1nc2ccccc2c(=O)n1Cc1cn(-c2ccc(F)cc2)nn1	microbial growth	broth dilution	ATCC90030	24 h	IC50	292 µg/mL (≈ 744 µM)
COc1ccc(-c2cc(OC)cc(C(C)C#Cc3c(C)nc(N)nc3N)c2)cc1 (stereo not shown)	microbial growth	resazurin	–	–	MIC	3.1 µg/mL (≈ 7.98 µM)
CCOC(=O)c1nc2ccccc2c(=O)n1Cc1cn(-c2ccccc2C)nn1	microbial growth	broth dilution	ATCC90030	24 h	IC50	351 µg/mL (≈ 902 µM)
CCCCCN1CCNCC1	microbial growth	broth dilution	ATCC2001	48 h	MIC	> 31.3 µg/mL
CCCCCCOc1c(OC)cc(NC(C)CCCN)c2nc(C(C)(C)C)ccc12 (stereo not shown)	microbial killing	–	ATCC90030	–	MFC	20 µg/mL (≈ 48.1 µM)
CCOC(=O)c1nc2ccccc2c(=O)n1Cc1cn(-c2ccccc2F)nn1	microbial growth	broth dilution	ATCC90030	24 h	IC50	245 µg/mL (≈ 622 µM)
CCCCCCOc1c(OC)cc(NC(C)CCCNC(=O)C(N)Cc2cnc[nH]2)c2nc(C(C)(C)C)ccc12 (stereo not shown)	microbial growth	–	ATCC90030	–	IC50	19.2 µg/mL (≈ 34.8 µM)
CCCCCCCCCCCCN1CCN(CC(O)(Cn2cncn2)c2ccc(Cl)cc2Cl)CC1 (stereo not shown)	microbial growth	broth dilution	ATCC2001	48 h	MIC	0.975 µg/mL (≈ 1.86 µM)
CCOC(=O)c1nc2ccccc2c(=O)n1Cc1cn(-c2ccccc2)nn1	microbial growth	broth dilution	ATCC90030	24 h	IC50	182 µg/mL (≈ 484 µM)
C[C@@H]1[C@H](O)[C@@H](C)/C=C/C=C/C=C/C=C/C=C/C=C/C=C/[C@H](O[C@@H]2O[C@H](C)[C@@H](O)[C@H](N)[C@@H]2O)C[C@@H]2O[C@](O)(C[C@@H](O)C[C@@H](O)[C@H](O)CC[C@@H](O)C[C@@H](O)CC(=O)O[C@H]1C)C[C@H](O)[C@H]2C(=O)O	microbial killing	–	ATCC90030	–	MFC	1.25 µg/mL (≈ 1.35 µM)
